# Test results reported in ChEMBL document CHEMBL1938298, “Synthesis and characterization of [¹²⁵I]2-iodo N-[(S)-{(S)-1-methylpiperidin-2-yl}(phenyl)methyl]3-trifluoromethyl-benzamide as novel imaging probe for glycine transporter 1” (Bioorg Med Chem, 2011).
# Active and inactive are the calls of the source. No cut-off for these calls is given here.
# Tests used:
# Kidney [1] = assay: Drug uptake in ddY mouse kidney at 11.1 kBq, iv after 0.5 min by gamma counting; assay type: ADME, organism-based; conditions: in vivo
# Summary of the method: (§1)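 Male ddY mice (6 weeks, 30–35 g) received about 11.1 kBq [125I]tracer in 0.1 mL i.v. via tail vein. Killed at set times, organs dissected and weighed, radioactivity gamma counted. Reported as % injected dose/g tissue, mean ± SD, n = 5–6.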
# Kidney [2] = assay: Drug uptake in ddY mouse kidney at 11.1 kBq, iv after 15 min by gamma counting; assay type: ADME, organism-based; conditions: in vivo
# Summary of the method: (§2)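 Male ddY mice (6 weeks, 30–35 g) were given about 11.1 kBq of [125I]tracer in 0.1 mL i.v. via the tail vein. At each time point the animals were killed and organs dissected, weighed and gamma-counted. Uptake is expressed as % injected dose per gram of tissue, mean ± SD, n = 5–6.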
# Nucleic Acid = assay: Ratio of drug level in brain to blood in ddY mouse at 11.1 kBq, iv after 30 min by gamma counting; assay type: ADME, organism-based; conditions: 0.5 h
# Stomach = assay: Drug uptake in ddY mouse stomach at 11.1 kBq, iv after 15 min by gamma counting; assay type: ADME, organism-based; conditions: in vivo; summary of the method: as §2
# Pancreas [3] = assay: Drug uptake in ddY mouse pancreas at 11.1 kBq, iv after 5 min by gamma counting; assay type: ADME, organism-based; conditions: in vivo; summary of the method: as §2
# Pancreas [4] = assay: Drug uptake in ddY mouse pancreas at 11.1 kBq, iv after 30 min by gamma counting; assay type: ADME, organism-based; conditions: in vivo, 0.5 h; summary of the method: as §2
# Heart = assay: Drug uptake in ddY mouse heart at 11.1 kBq, iv after 60 min by gamma counting; assay type: ADME, organism-based; conditions: in vivo, 1 h; summary of the method: as §1
# Mus musculus [5] = assay: In vivo binding affinity to GlyT1 in ddY mouse brain striatum at 33.3 kBq, iv after 60 mins in presence of nonradioactive compound 2 mg/kg, iv administered 15 mins prior to compound administration relative to control; assay type: functional, organism-based; design: dose 2 mg/kg; conditions: tested as the 125I-labelled form
# Mus musculus [6] = assay: In vivo binding affinity to GlyT1 in ddY mouse brain midbrain at 33.3 kBq, iv after 30 mins in presence of SSR504734 2 mg/kg, iv administered 15 mins prior to compound administration relative to control; assay type: functional, organism-based; design: dose 2 mg/kg; conditions: tested as the 125I-labelled form
# Mus musculus [7] = assay: In vivo binding affinity to GlyT1 in ddY mouse brain cerebellum at 33.3 kBq, iv after 30 mins in presence of SSR504734 2 mg/kg, iv administered 15 mins prior to compound administration relative to control; assay type: functional, organism-based; design: dose 2 mg/kg; conditions: tested as the 125I-labelled form
# Summary of the method: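 Blocking study in male ddY mice (6 weeks, 30–35 g). The blocker (2 mg/kg in 30% DMSO/saline) was injected i.v. 15 min before about 33.3 kBq [125I]tracer i.v.; mice were killed at 30 or 60 min. Brains were divided into cortex, corpus callosum, hippocampus, thalamus, midbrain, medulla and cerebellum, weighed and gamma-counted as % dose/g. Values are mean ± SD, n = 5–6, compared to control by Kruskal–Wallis with Dunn's post-test.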
# [8] = target: T1, Sodium- and chloride-dependent glycine transporter 1 (Rattus norvegicus) (UniProt P28572); assay: Binding affinity to GlyT1 in rat brain corpus callosum at 0.03 to 0.04 nM preincubated for 20 mins in binding buffer before compound addition measured after 30 mins by autoradiography in presence of 10 mM GlyT1 substrate glycine relative to control; assay type: tissue-based; conditions: tested as the 125I-labelled form
# T1 sequence (whole entry): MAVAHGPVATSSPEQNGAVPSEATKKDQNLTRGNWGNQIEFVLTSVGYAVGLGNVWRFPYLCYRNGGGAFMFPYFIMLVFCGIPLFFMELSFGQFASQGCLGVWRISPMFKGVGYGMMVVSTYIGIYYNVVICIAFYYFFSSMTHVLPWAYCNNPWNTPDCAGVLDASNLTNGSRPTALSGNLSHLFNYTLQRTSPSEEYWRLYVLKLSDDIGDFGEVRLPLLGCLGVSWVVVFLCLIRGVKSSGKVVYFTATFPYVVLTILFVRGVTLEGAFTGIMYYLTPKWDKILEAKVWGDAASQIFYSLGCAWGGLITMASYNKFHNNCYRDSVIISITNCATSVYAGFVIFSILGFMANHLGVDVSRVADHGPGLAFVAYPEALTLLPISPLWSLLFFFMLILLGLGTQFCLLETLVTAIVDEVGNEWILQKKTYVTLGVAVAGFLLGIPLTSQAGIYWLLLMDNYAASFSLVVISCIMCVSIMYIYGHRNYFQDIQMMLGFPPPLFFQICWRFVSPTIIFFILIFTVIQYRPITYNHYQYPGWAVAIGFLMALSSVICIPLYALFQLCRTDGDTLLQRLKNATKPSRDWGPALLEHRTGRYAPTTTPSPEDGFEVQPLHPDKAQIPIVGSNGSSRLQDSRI
# Summary of the method: (§3)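 Rat brain sagittal sections (20 µm) preincubated 20 min at 25 °C in Tris-HCl buffer pH 7.5 (NaCl, KCl, MgCl2, CaCl2), then 30 min at 25 °C with [125I] tracer (100 kBq, 0.03–0.04 nM) plus competitor (10 µM; glycine 1 or 10 mM). Cold washes, imaging plate 3 days, ROI PSL minus background per mm². % control from ≥triplicate slices, three rats.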
# [9] = target: T1, Sodium- and chloride-dependent glycine transporter 1 (Rattus norvegicus); assay: Binding affinity to GlyT1 in rat brain hippocampus at 0.03 to 0.04 nM preincubated for 20 mins in binding buffer before compound addition measured after 30 mins by autoradiography in presence of 0.01 mM GlyT1 inhibitor SSR504734 relative to control; assay type: tissue-based; conditions: tested as the 125I-labelled form; summary of the method: as §3
# [10] = target: T1, Sodium- and chloride-dependent glycine transporter 1 (Rattus norvegicus); assay: Binding affinity to GlyT1 in rat brain hippocampus at 0.03 to 0.04 nM preincubated for 20 mins in binding buffer before compound addition measured after 30 mins by autoradiography in presence of GlyT1 inhibitor N-Me-SSR504734 relative to control; assay type: tissue-based; conditions: tested as the 125I-labelled form; summary of the method: as §3
# [11] = target: T1, Sodium- and chloride-dependent glycine transporter 1 (Rattus norvegicus); assay: Binding affinity to GlyT1 in rat brain thalamus at 0.03 to 0.04 nM preincubated for 20 mins in binding buffer before compound addition measured after 30 mins by autoradiography relative to control; assay type: tissue-based; conditions: tested as the 125I-labelled form
# [12] = target: T1, Sodium- and chloride-dependent glycine transporter 1 (Rattus norvegicus); assay: Binding affinity to GlyT1 in rat brain cerebellar white matter at 0.03 to 0.04 nM preincubated for 20 mins in binding buffer before compound addition measured after 30 mins by autoradiography relative to control; assay type: tissue-based; conditions: tested as the 125I-labelled form
# [13] = target: T1, Sodium- and chloride-dependent glycine transporter 1 (Rattus norvegicus); assay: Binding affinity to GlyT1 in rat brain cerebral cortex at 0.03 to 0.04 nM preincubated for 20 mins in binding buffer before compound addition measured after 30 mins by autoradiography in presence of GlyT1 inhibitor N-Me-SSR504734 relative to control; assay type: tissue-based; conditions: tested as the 125I-labelled form; summary of the method: as §3
# [14] = target: T1, Sodium- and chloride-dependent glycine transporter 1 (Rattus norvegicus); assay: Binding affinity to GlyT1 in rat brain cerebral cortex at 0.03 to 0.04 nM preincubated for 20 mins in binding buffer before compound addition measured after 30 mins by autoradiography in presence of 10 mM GlyT1 substrate glycine relative to control; assay type: tissue-based; conditions: tested as the 125I-labelled form; summary of the method: as §3
# [15] = target: T1, Sodium- and chloride-dependent glycine transporter 1 (Rattus norvegicus); assay: Binding affinity to GlyT1 in rat brain cerebral cortex at 0.03 to 0.04 nM preincubated for 20 mins in binding buffer before compound addition measured after 30 mins by autoradiography in presence of 0.01 mM GlyT2 inhibitor ORG25543 relative to control; assay type: tissue-based; conditions: tested as the 125I-labelled form; summary of the method: as §3
# [16] = target: T1, Sodium- and chloride-dependent glycine transporter 1 (Rattus norvegicus); assay: Binding affinity to GlyT1 in rat brain cerebral cortex at 0.03 to 0.04 nM preincubated for 20 mins in binding buffer before compound addition measured after 30 mins by autoradiography in presence of 0.01 mM NMDA receptor glycine site antagonist L-701,324 relative to control; assay type: tissue-based; conditions: tested as the 125I-labelled form; summary of the method: as §3
SMILES,Drug uptake (Kidney [1]) [% ID/g],Drug uptake (Kidney [2]) [% ID/g],Ratio (Nucleic Acid),Drug uptake (Stomach) [% ID/g],Drug uptake (Pancreas [3]) [% ID/g],Drug uptake (Pancreas [4]) [% ID/g],Drug uptake (Heart) [% ID/g],Activity (Mus musculus [5]),Activity (Mus musculus [6]),Activity (Mus musculus [7]),Activity [8] [%],Activity [9] [%],Activity [10] [%],Activity [11],Activity [12],Activity [13] [%],Activity [14] [%],Activity [15] [%],Activity [16] [%]
CN1CCCC[C@H]1[C@@H](NC(=O)c1cccc(C(F)(F)F)c1[125I])c1ccccc1,4.05,8.86,2.46,5.22,6.4,12.02,2.79,,,,,,,,,,,,
CN1CCCC[C@H]1[C@@H](NC(=O)c1cccc(C(F)(F)F)c1I)c1ccccc1,,,,,,,,Active,inactive,inactive,39.6,46.3,45.8,Active,Active,37.5,43.7,95.1,92.5
